Here are results for 21 compounds from ChEMBL document CHEMBL1795282, “Synthesis, biological evaluation, and docking studies of gigantol analogs as calmodulin inhibitors” (Eur J Med Chem, 2011).

The species entered for one assay is Homo sapiens. The assay can be described thus: Binding affinity to human Calmodulin M124C mutant assessed as extrinsic fluorescence quenching in phosphate buffer at pH 5.1 by mBBr fluorescence assay. The gist of the method: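 Ca²⁺–hCaM M124C–mBBr biosensor at 5 μM in 100 mM phosphate buffer, pH 5.1, with 10 mM CaCl₂, stirred at 37 °C and titrated with ligand. Excitation was at 381 nm, with emission scanned from 400 to 550 nm. Fractional saturation was taken as y = (F − F₀)/(F∞ − F₀) at 470 nm versus ligand concentration. Apparent constant Km, Emax and Hill coefficient came from a Hill-equation fit.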

The target of a further assay is Calmodulin-1 (Homo sapiens, UniProt P0DP23). Kind of assay: Inhibition of Calmodulin-dependent PDE1 activity assessed as inorganic phosphate release after 30 min.

Calls of active or inactive are those of the source. The rule behind the calls is not given here.

For the compound `c1ccc(Cc2ccccc2)cc1` [DIPHENYLMETHANE], the result in the assay listed under Homo sapiens was inactive. At Calmodulin-1, the IC50 was determined as 15 µM.
For `COc1cc(O)cc(CCc2ccc3c(c2)OCO3)c1`, the Km in the assay listed under Homo sapiens is 45.5 µM. For the same compound, the IC50 at Calmodulin-1 amounted to 31.3 µM.
The like results for `Oc1cccc(CCc2ccc3c(c2)OCO3)c1` were, in that order, 63.8 µM and 75.9 µM.
For `COc1cc(O)cc(CCCc2ccc(O)c(OC)c2)c1`, in the assay filed under Homo sapiens, the Km came to 54.3 µM. For the same compound, on Calmodulin-1, the IC50 is 32.5 µM.
Consider `COc1cc(CCc2ccc(N(C)C)cc2)cc(OC)c1`, for which the Michaelis-Menten constant (Km) in the assay listed under Homo sapiens was found to be 10 µM. In addition, the IC50 at Calmodulin-1 turned out to be 36.3 µM.
The like results for `COc1cc(O)cc(C(=O)/C=C/c2ccc(O)c(OC)c2)c1` were, in that order, 5.31 µM and 57.3 µM.
The like results for `COc1ccc(CCc2cc(OC)cc(OC)c2)cc1` were, in that order, 21.8 µM and 146 µM.
For `CCOc1ccc(CCc2cccc(O)c2)cc1OC`, the Michaelis-Menten constant (Km) in the assay filed under Homo sapiens was 58.1 µM. Further, the half-inhibitory concentration (IC50) on Calmodulin-1 was found to be 46.1 µM.
Consider `c1ccc(CCc2ccccc2)cc1`, for which, in the assay filed under Homo sapiens, the result was inactive. The inhibition entry at Calmodulin-1 is “inactive”.
On to `Oc1cccc(CCCc2ccc3c(c2)OCO3)c1`, for which the Km in the assay listed under Homo sapiens came out at 14.2 µM. Also, the IC50 at Calmodulin-1 turned out to be 22.9 µM.
Take `COc1cc(Cc2cccc(OC)c2O)cc(OC)c1`: in the assay filed under Homo sapiens, the Km was 33.8 µM. On Calmodulin-1, the 50% inhibitory concentration (IC50) was found to be 56.1 µM.
With `CCOc1ccc(CCc2cc(OC)cc(OC)c2)cc1OC`, the Michaelis-Menten constant (Km) in the assay filed under Homo sapiens was determined as 9.88 µM. The IC50 on Calmodulin-1 was 18.4 µM.
In the case of `COc1cc(O)cc(CCc2ccc(O)c(OC)c2)c1` [GIGANTOL], the Michaelis-Menten constant (Km) in the assay filed under Homo sapiens came to 60.8 µM. The IC50 at Calmodulin-1 stood at 114 µM.
For `CCOc1ccc(CCc2cc(O)cc(OC)c2)cc1OC`, the Michaelis-Menten constant (Km) in the assay filed under Homo sapiens stood at 25.3 µM. The half-maximal inhibitory concentration (IC50) at Calmodulin-1 came to 54.7 µM.
In the case of `COc1cc(Cc2ccc(O)c(OC)c2)cc(OC)c1`, the Km in the assay listed under Homo sapiens was found to be 33.1 µM. For the same compound, on Calmodulin-1, the half-maximal inhibitory concentration (IC50) is 54.7 µM.
With `c1ccc(COc2ccccc2)cc1`, in the assay listed under Homo sapiens, the outcome was inactive. Also, the inhibition entry on Calmodulin-1 was “inactive”.
Turning to `COc1cc(O)cc(CCc2ccc(N(C)C)cc2)c1`, the Michaelis constant (Km) in the assay filed under Homo sapiens was 12 µM. Besides, the IC50 on Calmodulin-1 stood at 30.1 µM.
Consider `COc1ccc(CCCc2ccc(O)cc2)cc1`, for which the Michaelis constant (Km) in the assay listed under Homo sapiens came out at 8.7 µM. For the same compound, the IC50 at Calmodulin-1 was 62.7 µM.
For the compound `COc1ccc(/C=C/C(=O)c2ccc(O)cc2)cc1`, the Michaelis constant (Km) in the assay listed under Homo sapiens was 10.3 µM. Further, the IC50 at Calmodulin-1 was 22.5 µM.
As for `COc1cc(O)cc(C(=O)/C=C/c2ccc(OC)c(O)c2)c1`, the Km in the assay filed under Homo sapiens amounted to 3.89 µM. Further, the half-maximal inhibitory concentration (IC50) on Calmodulin-1 was determined as 37.7 µM.
On to `COc1ccc(CCc2cc(O)cc(OC)c2)cc1`, for which the Km in the assay listed under Homo sapiens stood at 80 µM. Besides, the IC50 on Calmodulin-1 was determined as 9.38 µM.

What is called IC50 is the point on the concentration scale where inhibition reaches its midpoint. The Km is the substrate concentration at which the rate is half of its maximum.
